According to publication PMC4609290 (Molecular cell, 2015):

Legend:
[1] = system: H3(15-34) peptides; experiment: Peptide pull-down and ITC of AF10PZP mutants; format: binding; conditions: pull-down and ITC assays
How it was run: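 Alanine substitutions were made at AF10PZP residues that contact H3T22, H3K23, H3A24, H3R26 and H3K27. GST-AF10PZP (pGEX-6P-1 construct) was used in pull-downs with biotinylated H3(15-34) peptides, and binding was also assessed by ITC.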

[2] = system: chromatin (U2OS cells); format: cell-based
How it was run: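 Lysates from U2OS cells expressing wild-type or mutant GFP-AF10 were biochemically separated into soluble and chromatin-enriched fractions, then Western blotted with the indicated antibodies. Whole cell extract controlled for total AF10 expression, and tubulin and H3 levels controlled for integrity of fractionation.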

[3] = system: chromatin (HeLa cells); experiment: In situ fractionation, fluorescence microscopy; format: cell-based; conditions: detergent treatment prior to fixation, 30–60 cells, three independent fields, two biological replica
[4] = system: PABPC1 gene, U2OS cells; experiment: ChIP of GFP at PABPC1; format: cell-based; conditions: % GFP signal/input, three experiments
How it was run: (§1)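 Direct ChIP at the PABPC1 gene used two primer positions along the gene in the U2OS AF10 complementation lines. GFP enrichment was expressed as % GFP signal/input. H3K79me2 signal was normalized to total H3 signal. SEM came from three experiments.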

[5] = system: ML2 leukemia cells; experiment: Proliferation of ML2 cells; format: cell-based; conditions: AF10-depleted ML2 cells; three independent experiments
How it was run: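 Growth curves were run on ML2 leukemia cells (MLL-AF6 fusion) carrying control or AF10-targeting sgRNA, either without reconstitution or reconstituted with wild-type AF10 or AF10L107A. SEM came from three independent experiments.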

[6] = system: H3K79me2 at the PABPC1 gene, U2OS cells; experiment: ChIP of H3K79me2 at PABPC1; format: cell-based; conditions: AF10 deleted, normalized to total H3, three experiments
How it was run: as §1

B1: GFP-AF10L107A: AF10 mutant that abolishes H3 binding, involved in both K23 and K27 side-chain recognition (protein)
chain: MVSSDRPVSLEDEVSHSMKEMIGGCCVCSDERGWAENPLVYCDGHGCSVAVHQACYGIVQVPTGPWFCRKCESQERAARVRCELCPHKDGALKRTDNGGWAHVVCAAYIPEVQFANVSTMEPIVLQSVPHDRYNKTCYICDEQGRESKAATGACMTCNKHGCRQAFHVTCAQFAGLLCEEEGNGADNVQYCGYCKYHFSKLKKSKRGS
modifications: left off: GST, end not stated, kept
[1]
  effect of AF10PZP mutation on binding to H3 peptides: abolishes H3 binding
[2]; tetracycline-inducible GFP-AF10
  AF10 enrichment at chromatin: reduced in comparison to wild-type AF10
[2]; versus wild-type AF10
  AF10 detected in the soluble fraction: more mutant being detected in the soluble fraction
[3]
  chromatin-association by in situ fractionation: Decreased chromatin-association
[4]
  occupancy at the PABPC1 gene: low relative to wild-type GFP-AF10
[5]
  reversal of decreased proliferation: but not with mutant AF10L107A
[6]
  reconstitution of H3K79me2 signal at PABPC1: but not upon induction of GFP-AF10L107A
